Measured values as given in ChEMBL document CHEMBL2440049, “A structurally simplified analogue of geldanamycin exhibits neuroprotective activity” (ACS Med Chem Lett, 2013).
Calls of active or inactive are those of the source. The calls are words filed in the database; no cut-off is given here.

Columns and labels:
[1] = Cytoprotective activity in human Friedreich's ataxia lymphocytes assessed as reduction in DEM-induced oxidative stress at 0.1 uM preincubated for 16 hrs prior to DEM-stimulation measured after 6 hrs by trypan blue exclusion assay relative to untreated control; type: functional; set-up: scale not given: the % may be the effect or the level left
Summary of the method: (§1)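 FRDA lymphocytes treated with compound at 0.1–5 μM, then oxidatively stressed with diethyl maleate to deplete glutathione. Viability set to 100% for untreated cells. Mean ± SEM of three independent experiments run in duplicate.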

[2] = Cytoprotective activity in human Friedreich's ataxia lymphocytes assessed as reduction in DEM-induced oxidative stress at 0.5 uM preincubated for 16 hrs prior to DEM-stimulation measured after 6 hrs by trypan blue exclusion assay relative to untreated control; type: functional; set-up: scale not given: the % may be the effect or the level left; summary of the method: as §1
Homo sapiens [3] = species on record: Homo sapiens; assay: Antioxidant activity in human Friedreich's ataxia lymphocytes assessed as suppression of DEM-induced lipid peroxidation at 1 uM after overnight incubation by flow cytometric analysis relative to untreated control; type: functional
Summary of the method: (§2)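 FRDA lymphocytes treated with compound at 1, 5 or 10 μM, then stressed with DEM. Lipid peroxidation probed with C11-BODIPY581/591; oxidized green fluorescence, median intensity, measured by flow cytometry and compared with untreated control. Results given as % scavenging activity; mean ± SEM, n = 3.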

[4] = Cytoprotective activity in human Friedreich's ataxia lymphocytes assessed as reduction in DEM-induced oxidative stress at 2.5 uM preincubated for 16 hrs prior to DEM-stimulation measured after 6 hrs by trypan blue exclusion assay relative to untreated control; type: functional; set-up: scale not given: the % may be the effect or the level left; summary of the method: as §1
[5] = Cytoprotective activity in human Friedreich's ataxia lymphocytes assessed as reduction in DEM-induced oxidative stress at 5 uM preincubated for 16 hrs prior to DEM-stimulation measured after 6 hrs by trypan blue exclusion assay relative to untreated control; type: functional; set-up: scale not given: the % may be the effect or the level left; summary of the method: as §1
Homo sapiens [6] = species on record: Homo sapiens; assay: Antioxidant activity in human Friedreich's ataxia lymphocytes assessed as suppression of DEM-induced ROS production at 5 to 10 uM preincubated for 16 hrs prior to DEM-stimulation measured after 80 mins by flow cytometric analysis; type: functional
Summary of the method: (§3)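 FRDA lymphocytes pretreated 16 h with compound (5 and 10 μM), then 5 mM diethyl maleate for 80 min to deplete glutathione. Cells washed, resuspended in PBS with 20 mM glucose, loaded with 10 μM DCFH-DA for 20 min. DCF fluorescence read by flow cytometry, 488 nm excitation, 530 ± 15 nm emission, 10,000 events. Expressed as % ROS scavenging; mean ± SEM, n = 3.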

Homo sapiens [7] = species on record: Homo sapiens; assay: Antioxidant activity in human Friedreich's ataxia lymphocytes assessed as suppression of DEM-induced lipid peroxidation at 5 uM after overnight incubation by flow cytometric analysis relative to untreated control; type: functional; summary of the method: as §2
Homo sapiens [8] = species on record: Homo sapiens; assay: Antioxidant activity in human Friedreich's ataxia lymphocytes assessed as suppression of DEM-induced lipid peroxidation after overnight incubation by flow cytometric analysis; type: functional; summary of the method: as §2
Homo sapiens [9] = species on record: Homo sapiens; assay: Cytoprotective activity in DEM-stimulated human Friedreich's ataxia lymphocytes assessed as cells with intact mitochondrial membrane potential at 5 uM preincubated for 16 hrs prior to DEM-stimulation measured after 140 mins by TMRM dye-based flow cytometric analysis (reference value: 92%); type: functional
Homo sapiens [10] = species on record: Homo sapiens; assay: Antioxidant activity in human Friedreich's ataxia lymphocytes assessed as suppression of DEM-induced lipid peroxidation at 10 uM after overnight incubation by flow cytometric analysis relative to untreated control; type: functional; summary of the method: as §2
Homo sapiens [11] = species on record: Homo sapiens; assay: Antioxidant activity in human Friedreich's ataxia lymphocytes assessed as suppression of DEM-induced ROS production preincubated for 16 hrs prior to DEM-stimulation measured after 80 mins by flow cytometric analysis; type: functional; summary of the method: as §3
[12] = Cytotoxicity against DEM-stimulated human Friedreich's ataxia lymphocytes assessed as effect on intracellular glutathione concentration at 1 to 10 uM; type: cell-based
BT-474 [13] = assay: Cytotoxicity against human BT474 cells at 5 to 20 uM after 48 hrs by WST-1 assay; type: cell-based; details: bt-474, 48 h
[14] = target: Heat shock protein HSP 90-beta (Homo sapiens) (UniProt P08238); assay: Inhibition of HSP90 in human BT474 cells expressing HER2 assessed as increase in HSP90 protein level at 0.5 to 5 uM after 24 hrs by chemiluminescence assay; type: cell-based; details: BT-474
Sequence of Heat shock protein HSP 90-beta (Homo sapiens) (P08238 whole entry): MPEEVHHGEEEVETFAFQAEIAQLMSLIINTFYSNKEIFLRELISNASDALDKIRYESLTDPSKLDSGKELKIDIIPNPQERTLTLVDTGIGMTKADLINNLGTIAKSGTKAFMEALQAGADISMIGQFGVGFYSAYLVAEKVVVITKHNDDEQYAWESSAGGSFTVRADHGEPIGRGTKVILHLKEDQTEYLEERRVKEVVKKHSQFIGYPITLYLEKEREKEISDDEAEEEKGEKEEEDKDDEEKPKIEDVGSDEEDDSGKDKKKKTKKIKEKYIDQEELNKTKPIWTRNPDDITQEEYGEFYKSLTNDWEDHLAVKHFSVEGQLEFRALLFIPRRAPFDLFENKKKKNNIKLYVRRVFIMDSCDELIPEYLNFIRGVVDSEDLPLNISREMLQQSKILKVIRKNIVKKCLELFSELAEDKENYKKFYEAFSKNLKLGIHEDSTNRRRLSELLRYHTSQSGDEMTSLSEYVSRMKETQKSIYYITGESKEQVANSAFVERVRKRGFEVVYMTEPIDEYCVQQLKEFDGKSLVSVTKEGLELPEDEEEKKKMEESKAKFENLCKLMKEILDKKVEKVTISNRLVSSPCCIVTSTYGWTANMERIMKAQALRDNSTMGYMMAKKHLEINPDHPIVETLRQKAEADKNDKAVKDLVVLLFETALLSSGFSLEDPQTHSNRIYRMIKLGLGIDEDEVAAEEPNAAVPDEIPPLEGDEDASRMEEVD

Homo sapiens [15] = species on record: Homo sapiens; assay: Cytoprotective activity in BSO-stimulated human Friedreich's ataxia fibroblasts assessed as preservation of mitochondrial membrane potential at 5 uM after 12 hrs by JC-1 dye-based Zeiss fluorescent microscopic analysis
[16] = target: Heat shock protein HSP 90-beta (Homo sapiens) (UniProt P08238); assay: Inhibition of HSP90 in human BT474 cells expressing HER2 assessed as HER2 protein degradation at 0.5 to 25 uM after 24 hrs by chemiluminescence assay; type: cell-based; details: BT-474
Homo sapiens [17] = species on record: Homo sapiens; assay: Cytoprotective activity in human Friedreich's ataxia lymphocytes assessed as reduction in DEM-induced oxidative stress preincubated for 16 hrs prior to DEM-stimulation measured after 6 hrs by trypan blue exclusion assay; type: functional; summary of the method: as §1
[18] = Cytotoxicity against human Friedreich's ataxia lymphocytes at 5 to 20 uM after 48 hrs by WST-1 assay
[19] = target: Amyloid-beta precursor protein (Homo sapiens) (UniProt P05067); assay: Neuroprotective activity in differentiated human SH-SY5Y cells assessed as decrease in amyloid beta (1 to 42)-induced neurotoxicity incubated overnight prior to amyloid beta (1 to 42)-stimulation measured after 48 hrs by WST-1 assay; type: functional, cell-based
Sequence of Amyloid-beta precursor protein (Homo sapiens) (P05067 whole entry): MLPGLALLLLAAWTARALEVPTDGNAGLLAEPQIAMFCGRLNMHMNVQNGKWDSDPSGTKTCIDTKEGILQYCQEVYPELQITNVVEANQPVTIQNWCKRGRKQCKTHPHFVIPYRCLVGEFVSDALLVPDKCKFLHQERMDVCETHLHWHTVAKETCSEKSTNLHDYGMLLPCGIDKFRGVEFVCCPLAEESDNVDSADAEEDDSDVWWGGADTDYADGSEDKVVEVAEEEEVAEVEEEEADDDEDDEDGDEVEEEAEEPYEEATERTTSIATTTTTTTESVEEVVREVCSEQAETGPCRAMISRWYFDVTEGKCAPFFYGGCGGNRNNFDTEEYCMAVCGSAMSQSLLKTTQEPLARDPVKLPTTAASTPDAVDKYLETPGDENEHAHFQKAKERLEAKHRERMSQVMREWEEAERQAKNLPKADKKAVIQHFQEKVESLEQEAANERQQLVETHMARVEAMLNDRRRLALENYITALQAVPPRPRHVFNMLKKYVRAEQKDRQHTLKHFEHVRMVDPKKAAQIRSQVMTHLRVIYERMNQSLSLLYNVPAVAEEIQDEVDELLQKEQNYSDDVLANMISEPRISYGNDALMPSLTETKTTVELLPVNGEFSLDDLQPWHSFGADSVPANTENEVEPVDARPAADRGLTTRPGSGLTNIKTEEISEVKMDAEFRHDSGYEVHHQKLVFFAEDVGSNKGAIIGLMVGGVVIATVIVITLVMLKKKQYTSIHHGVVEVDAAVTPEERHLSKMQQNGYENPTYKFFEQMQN

BT-474 [20] = assay: Cytotoxicity against human BT474 cells at 0.05 to 0.25 uM after 48 hrs by WST-1 assay; type: cell-based; details: bt-474, 48 h
[21] = Cytotoxicity against human Friedreich's ataxia lymphocytes at 0.05 to 0.25 uM after 48 hrs by WST-1 assay

SMILES | Activity [1] [%] | Activity [2] [%] | Activity (Homo sapiens [3]) [%] | Activity [4] [%] | Activity [5] [%] | Activity (Homo sapiens [6]) | Activity (Homo sapiens [7]) [%] | Activity (Homo sapiens [8]) | Activity (Homo sapiens [9]) [%] | Activity (Homo sapiens [10]) [%] | further results
CCCCCCCCCCCCCC1=C(OC)C(=O)C=C(NCCCCCC)C1=O | 20 | 50 | 14 | 66 | 80 | Active | 61 | Dose-dependent effect | 56 | 70 | –
COC1=C2CCCCCCCCCCCCCCCNC(=CC1=O)C2=O | 36 | 69 | 29 | 83 | 92 | – | 72 | Dose-dependent effect | 80 | 83 | Activity (Homo sapiens [11]): Dose-dependent effect; Activity [12]: Non-toxic; Activity (BT-474 [13]): Non-toxic; inhibition [14]: inactive; Activity (Homo sapiens [15]): Active; inhibition [16]: inactive; Activity (Homo sapiens [17]): Dose-dependent effect; Activity [18]: Non-toxic; Activity [19]: Dose-dependent effect
COC1=C2C[C@@H](C)C[C@H](OC)[C@H](O)[C@@H](C)/C=C(\C)[C@H](OC(N)=O)[C@@H](OC)/C=C\C=C(/C)C(=O)NC(=CC1=O)C2=O [GELDANAMYCIN] | – | – | – | – | – | – | – | – | – | – | Activity (BT-474 [20]): Toxic; Activity [21]: Toxic
CCCCCCCCCCCCCC1=C(O)C(=O)C=C(NCCCCCC)C1=O | 18 | 22 | 2 | 43 | 65 | Active | 27 | – | 43 | 38 | –
